Our source for the IC50 values is ChEMBL document CHEMBL4431302, “Vobatensines A-F, Cytotoxic Iboga-Vobasine Bisindoles from Tabernaemontana corymbosa” (J Nat Prod, 2016).

Each structure is given as a SMILES string.

In assay [1] the test system is KB/VJ300. Kind of assay: Growth inhibition of human KB/VJ300 cells after 72 hrs by MTT assay. It counts as functional, cell-based. Particulars: KB/VJ300, 72 h. The method, boiled down:
(§1)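 Cytotoxicity run by a previously reported procedure, with vincristine and cisplatin as positive controls.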

Assay [2] in a line: Growth inhibition of human KB/S cells after 72 hrs by MTT assay. It counts as functional. The method, boiled down: as §1
Background: Tetrazolium assays rely on reduction of a dye to a coloured formazan, in cell work by metabolically active cells.

The subject of assay [3] is KB/VJ300. Kind of assay: Growth inhibition of human KB/VJ300 cells after 72 hrs in presence of vincristine by MTT assay. The class given is functional, cell-based. The conditions noted are these: KB/VJ300, 72 h. The method, boiled down:
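Vincristine-resistant KB/VJ300 cells were exposed to test compound together with vincristine at 0.1 μg/mL, a multidrug-resistance reversal set-up. Cytotoxicity was run by a previously reported procedure, with vincristine and cisplatin as positive controls.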

The next assay concerns LNCaP. Kind of assay: Growth inhibition of human LNCAP cells after 72 hrs by MTT assay. The class given is functional, cell-based. The method, boiled down: as §1
Another assay deals with MCF7. The assay can be described thus: Growth inhibition of human MCF7 cells after 72 hrs by MTT assay. The class given is functional, cell-based. Particulars: MCF7, 72 h. The method, boiled down:
as §1

A further assay concerns PC-3. Kind of assay: Growth inhibition of human PC3 cells after 72 hrs by MTT assay. It counts as functional, cell-based. Particulars: PC-3, 72 h. The method, boiled down: as §1
The subject of the next assay is HT-29. The assay can be described thus: Growth inhibition of human HT-29 cells after 72 hrs by MTT assay. Particulars: HT-29, 72 h. It counts as functional, cell-based. The method, boiled down: as §1
A further assay concerns MDA-MB-231. Kind of assay: Growth inhibition of human MDA-MB-231 cells after 72 hrs by MTT assay. It counts as functional, cell-based. The conditions noted are these: MDA-MB-231, 72 h. The gist of the method: as §1
Another assay concerns A549. The assay can be described thus: Growth inhibition of human A549 cells after 72 hrs by MTT assay. The class given is functional, cell-based. The conditions noted are these: A549, 72 h. The method, boiled down: as §1
The subject of the next assay is HCT-116. The assay can be described thus: Growth inhibition of human HCT116 cells after 72 hrs by MTT assay. The class given is functional, cell-based. The conditions noted are these: HCT-116, 72 h. The gist of the method: as §1

As usually defined, the IC50 is the concentration that inhibits the measured activity by half. On to `COc1ccc(CCN(C)CCCC(C#N)(c2ccc(OC)c(OC)c2)C(C)C)cc1OC` (stereo not given) [VERAPAMIL], for which the IC50 in the assay with KB/VJ300 [1] is > 10 µM; in assay [2] it was > 10 µM; with KB/VJ300 [3], 4.6 µM.

With `C/C=C1/CN(C)[C@H]2Cc3c([nH]c4ccccc34)[C@@H](c3cc4c(cc3OC)[C@@]3(O)CCN5C[C@H]6C[C@H](CC)[C@H]5[C@@H](C6)C3=N4)C[C@H]1[C@@H]2C(=O)OC`, the half-inhibitory concentration (IC50) in the assay on LNCaP is > 10 µM; in the assay on MCF7 it was > 10 µM; in the assay on PC-3, 5.6 µM; in the assay with KB/VJ300 [1], 10 to 30 µM; in the assay with HT-29, 7.2 µM; in the assay on MDA-MB-231, > 10 µM. In addition, the IC50 in [2] is > 10 µM; with A549 it was > 10 µM; in the assay on HCT-116, 9.7 µM; in the assay with KB/VJ300 [3], 9 to 9.2 µM.

With `C/C=C1/CN(C)[C@H]2Cc3c([nH]c4ccccc34)[C@@H](c3c(OC)ccc4[nH]c5c(c34)CCN3C[C@H]4C[C@H](CC)[C@H]3[C@H]5C4)C[C@H]1[C@@H]2C(=O)OC`, the IC50 in the assay on LNCaP is > 10 µM; in the assay on MCF7 it was > 10 µM; with PC-3, 7.7 µM; in the assay on KB/VJ300 [1], 10 to 30 µM; in the assay on HT-29, 1.9 µM; in the assay on MDA-MB-231, 4.6 µM. The IC50 in assay [2] is > 10 µM; in the assay on A549, > 10 µM; in the assay on HCT-116, 7.4 µM; with KB/VJ300 [3], 9 to 9.6 µM.

`CC[C@]1(O)C[C@H]2CN(CCc3c([nH]c4ccccc34)[C@@](C(=O)OC)(c3cc4c(cc3OC)N(C=O)[C@H]3[C@@](O)(C(=O)OC)[C@H](OC(C)=O)[C@]5(CC)C=CCN6CC[C@]43[C@@H]65)C2)C1` [VINCRISTINE]: the IC50 was found to be 6.6 µM with KB/VJ300 [1] and 0.0024 µM in assay [2].

For `C/C=C1/CN2CC[C@]34C(=C(C=O)C1C[C@H]23)Nc1cc([C@H]2C[C@@H]3/C(=C\C)CN(C)[C@@H](Cc5c2[nH]c2ccccc52)[C@H]3C(=O)OC)ccc14`, the IC50 in the assay with LNCaP is > 10 µM; in the assay on MCF7 it was 8.6 µM; with PC-3, 5.4 µM; in the assay on KB/VJ300 [1] it was > 10 µM; with HT-29 it was 1.3 µM; in the assay on MDA-MB-231 it was 4.5 µM. Besides, the IC50 in assay [2] was > 10 µM; in the assay with A549, 9.2 µM; in the assay on HCT-116 it was 6.7 µM; in the assay on KB/VJ300 [3] it was > 10 µM.

`C/C=C1/CN(C)[C@H]2Cc3c([nH]c4ccccc34)[C@@H](c3cc4[nH]c5c(c4cc3OC)CCN3C[C@H]4C[C@H]([C@@H](C)O)[C@H]3[C@H]5C4)C[C@H]1[C@@H]2C(=O)OC`: the IC50 in the assay on LNCaP was > 10 µM; in the assay with MCF7, 8.8 µM; with PC-3, 5.7 µM; in the assay on KB/VJ300 [1], 7.2 µM; in the assay on HT-29, 1.2 µM; in the assay on MDA-MB-231, 3.9 µM. Besides, the IC50 in [2] is 8.2 µM; in the assay on A549, 9.7 µM; with HCT-116 it was 3 µM; with KB/VJ300 [3] it was > 10 µM.

For the compound `CC[C@@H]1CN(C)[C@H]2Cc3c([nH]c4ccccc34)[C@@H](c3cc4[nH]c5c(c4cc3OC)CCN3C[C@H]4C[C@H](CC)[C@H]3[C@H]5C4)C[C@H]1[C@@H]2C(=O)OC`, the IC50 in the assay with LNCaP was > 10 µM; with MCF7 it was 3.4 µM; in the assay with PC-3, 3.5 µM; in the assay with KB/VJ300 [1] it was 8.3 µM; in the assay on HT-29, 0.92 µM; in the assay with MDA-MB-231, 2.8 µM. In addition, the concentration for half-maximal inhibition (IC50) is 8 µM in [2], > 10 µM with A549, 2.9 µM with HCT-116 and 9.3 µM in the assay with KB/VJ300 [3].

In the case of `C/C=C1/CN(C)[C@H]2Cc3c([nH]c4ccccc34)[C@@H](c3cc4c(cc3OC)C(=O)[C@@]3(CCN5C[C@H]6C[C@H](CC)[C@H]5[C@H]3C6)N4)C[C@H]1[C@@H]2C(=O)OC`, the IC50 in the assay with LNCaP is 10 µM; in the assay with MCF7, 9.4 µM; in the assay on PC-3, 8.8 µM; in the assay with KB/VJ300 [1], 9.1 µM; in the assay with HT-29 it was 2.9 µM; in the assay on MDA-MB-231, 7.7 µM. Also, the IC50 in assay [2] turned out to be 8.3 µM; in the assay on A549, 9.1 µM; in the assay on HCT-116 it was 7.1 µM; in the assay with KB/VJ300 [3] it was 3.3 µM.

For the compound `C/C=C1/CN(C)[C@H]2Cc3c([nH]c4ccccc34)[C@@H](c3cc4[nH]c5c(c4cc3OC)CCN3C[C@H]4C[C@H](CC)[C@H]3[C@H]5C4)C[C@H]1[C@@H]2C(=O)OC`, the IC50 in the assay on LNCaP was > 10 µM; in the assay on MCF7, 6 µM; in the assay on PC-3 it was 2.8 µM; with KB/VJ300 [1], 5 µM; with HT-29 it was 0.93 µM; in the assay with MDA-MB-231 it was 2.5 µM. The IC50 in [2] came out at 5.3 µM; in the assay on A549, 6.8 µM; in the assay with HCT-116, 1.6 µM; with KB/VJ300 [3], 7 µM.

On to `CC[C@@H]1CN(C)[C@H]2Cc3c([nH]c4ccccc34)[C@@H](c3cc4[nH]c5c(c4cc3OC)CCN3C[C@H]4C[C@H]([C@@H](C)O)[C@H]3[C@H]5C4)C[C@H]1[C@@H]2C(=O)OC`, for which the IC50 in the assay with LNCaP is > 10 µM; with MCF7, 9.3 µM; with PC-3 it was 6.9 µM; with KB/VJ300 [1], 8.1 µM; in the assay with HT-29, 2.4 µM; in the assay with MDA-MB-231 it was 3.6 µM. Moreover, the IC50 was 8 µM in assay [2], 9.6 µM in the assay on A549, 3.5 µM in the assay on HCT-116 and 8.6 µM in the assay with KB/VJ300 [3].

`CC[C@@H]1CN(C)[C@H]2Cc3c([nH]c4ccccc34)[C@@H](c3cc4c(cc3OC)C(=O)[C@@]3(CCN5C[C@H]6C[C@H](CC)[C@H]5[C@H]3C6)N4)C[C@H]1[C@@H]2C(=O)OC`: the IC50 in the assay on LNCaP is > 10 µM; with MCF7, 7.5 µM; in the assay with PC-3 it was 8.1 µM; in the assay with KB/VJ300 [1] it was > 10 µM; with HT-29, 1.8 µM; in the assay with MDA-MB-231, 3.3 µM. Also, the IC50 in assay [2] is > 10 µM; in the assay on A549 it was 8.4 µM; with HCT-116 it was 7.8 µM; in the assay with KB/VJ300 [3], 5.1 µM.
